Reference: ChEMBL document CHEMBL1134454, “Synthesis and evaluation of oxodioxolenylmethyl carbamate prodrugs of pseudomycins” (2001)
In brackets after ≈: the same amount, converted by molar mass. Bridge positions count the residues as written; N and C are the ends. Square brackets hold non-standard residues; d marks the D form. Peptide text beside a SMILES is read from it. * marks the point of attachment. Tetradecanoyl(3R-OH) = CCCCCCCCCCC[C@@H](O)CC(=O)*; Asp(3S-OH) = N[C@H](C(=O)O)[C@H](O)C(=O)O; Thr(4-Cl) = N[C@H](C(=O)O)[C@H](O)CCl; aThr = C[C@H](O)[C@H](N)C(=O)O; dDab = NCC[C@@H](N)C(=O)O; Dab = NCC[C@H](N)C(=O)O; Dhb = C/C=C(\N)C(=O)O

Experiments:
Aspergillus fumigatus = assay: In vitro potency against Aspergillus fumigatus; assay type: functional
Summary of the method: (§1)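 Broth microdilution in Sabouraud broth. Compounds were dissolved in DMSO and diluted to 20 μg/mL final in the first well, then serially 2-fold. Yeasts were grown on Sabouraud dextrose agar at 35 °C for 24 h, suspended in saline and adjusted to 2×10^5/mL in broth. A. fumigatus spores were taken from potato dextrose agar mycelia into 0.1% Tween 80/saline. MIC was the lowest concentration giving 90–100% visible growth inhibition versus controls.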

Mus musculus [1] = species on record: Mus musculus; assay: Drug concentration required to achieve 50% survival of fungal infection compared with untreated animals in experiment 1.; assay type: functional
Summary of the method: (§2)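 Outbred male ICR mice (18–20 g), X-irradiated 400 r 24 h before infection. C. albicans A26 blastospores, 2×10^6 per mouse, given iv by lateral tail vein. Dosed 0.2 mL at 20, 10 and 5 mg/kg at 0, 4, 24 and 48 h post-infection, in 4.0% hydroxypropyl cyclodextrin/sodium acetate pH 7.0/1.75% dextrose. Survival followed 7 days; ED50 by Reed and Muench.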

Cryptococcus neoformans = assay: In vitro potency against Cryptococcus neoformans; assay type: functional; summary of the method: as §1
Candida albicans = assay: In vitro potency against Candida albicans; assay type: functional; summary of the method: as §1
Mus musculus [2] = species on record: Mus musculus; assay: Evaluated for tail vein toxicity assay in male ICR mice; Partial positive; assay type: functional, organism-based
Mus musculus [3] = species on record: Mus musculus; assay: Drug concentration required to achieve 50% survival of fungal infection compared with untreated animals in experiment 2.; assay type: functional; summary of the method: as §2
Mus musculus [4] = species on record: Mus musculus; assay: Evaluated for tail vein toxicity assay in male ICR mice; Negative; assay type: functional, organism-based
Mus musculus [5] = species on record: Mus musculus; assay: Evaluated for tail vein toxicity assay in male ICR mice; Positive; assay type: functional, organism-based

| SMILES | MIC (Aspergillus fumigatus) | ED50 (Mus musculus [1]) | MIC (Cryptococcus neoformans) | MIC (Candida albicans) | Activity (Mus musculus [2]) | ED50 (Mus musculus [3]) | Activity (Mus musculus [4]) | Activity (Mus musculus [5]) |
| --- | --- | --- | --- | --- | --- | --- | --- | --- |
| C/C=C1\NC(=O)[C@H]([C@H](C)O)NC(=O)[C@H](CCN)NC(=O)[C@H](CCCCNC(=O)OCc2oc(=O)oc2C)NC(=O)[C@H](CC(=O)O)NC(=O)[C@@H](CCNC(=O)OCc2oc(=O)oc2C)NC(=O)[C@@H](NC(=O)C[C@H](O)CCCCCCCCCCC)COC(=O)[C@H]([C@H](O)CCl)NC(=O)[C@H]([C@H](O)C(=O)O)NC1=O | > 20 mg/L | 7.07 mg/kg | 0.3 mg/L (≈ 0.197 µM) | 5 mg/L (≈ 3.29 µM) | Partial positive |  |  |  |
| C/C=C1\NC(=O)[C@H]([C@H](C)O)NC(=O)[C@H](CCN)NC(=O)[C@H](CCCCNC(=O)OCc2oc(=O)oc2C)NC(=O)[C@H](CC(=O)O)NC(=O)[C@@H](CCNC(=O)OCc2oc(=O)oc2C)NC(=O)[C@@H](NC(=O)C[C@H](O)CCCCCCCCCCCCC)COC(=O)[C@H]([C@H](O)CCl)NC(=O)[C@H]([C@H](O)C(=O)O)NC1=O |  | > 20 mg/kg |  |  | Partial positive |  |  |  |
| C/C=C1\NC(=O)[C@H]([C@H](C)O)NC(=O)[C@H](CCNC(=O)OCc2oc(=O)oc2C)NC(=O)[C@H](CCCCNC(=O)OCc2oc(=O)oc2C)NC(=O)[C@H](CC(=O)O)NC(=O)[C@@H](CCNC(=O)OCc2oc(=O)oc2C)NC(=O)[C@@H](NC(=O)C[C@H](O)CCCCCCCCCCC)COC(=O)[C@H]([C@H](O)CCl)NC(=O)[C@H]([C@H](O)C(=O)O)NC1=O | > 20 mg/L | 6.85 mg/kg | 10 mg/L (≈ 5.97 µM) | > 20 mg/L |  | 7.8 mg/kg | Negative |  |
| C/C=C1\NC(=O)[C@H]([C@H](C)O)NC(=O)[C@H](CCNC(=O)OCc2oc(=O)oc2C)NC(=O)[C@H](CCCCN)NC(=O)[C@H](CC(=O)O)NC(=O)[C@@H](CCN)NC(=O)[C@@H](NC(=O)C[C@H](O)CCCCCCCCCCC)COC(=O)[C@H]([C@H](O)CCl)NC(=O)[C@H]([C@H](O)C(=O)O)NC1=O | > 20 mg/L | 5.95 mg/kg | 1.3 mg/L (≈ 0.953 µM) | 5 mg/L (≈ 3.67 µM) |  |  | Negative |  |
| C/C=C1\NC(=O)[C@H]([C@H](C)O)NC(=O)[C@H](CCN)NC(=O)[C@H](CCCCN)NC(=O)[C@H](CC(=O)O)NC(=O)[C@@H](CCN)NC(=O)[C@@H](NC(=O)C[C@H](O)CCCCCCCCCCC)COC(=O)[C@H]([C@H](O)CCl)NC(=O)[C@H]([C@H](O)C(=O)O)NC1=O [PSEUDOMYCIN B] ({Tetradecanoyl(3R-OH)}-S[dDab]DK[Dab][aThr][Dhb][Asp(3S-OH)][Thr(4-Cl)]; ester 1-C) | > 20 mg/L |  | 0.078 mg/L (≈ 0.0646 µM) | 0.625 mg/L (≈ 0.517 µM) |  | 3.8 mg/kg |  | Positive |
| C/C=C1\NC(=O)[C@H]([C@H](C)O)NC(=O)[C@H](CCN)NC(=O)[C@H](CCCCN)NC(=O)[C@H](CC(=O)O)NC(=O)[C@@H](CCN)NC(=O)[C@@H](NC(=O)C[C@H](O)CCCCCCCCCCCCC)COC(=O)[C@H]([C@H](O)CCl)NC(=O)[C@H]([C@H](O)C(=O)O)NC1=O | 10 mg/L (≈ 8.09 µM) | 7.8 mg/kg | < 0.02 mg/L | 0.312 mg/L (≈ 0.252 µM) |  | 12.4 mg/kg |  | Positive |
| C/C=C1\NC(=O)[C@H]([C@H](C)O)NC(=O)[C@H](CCNC(=O)OCc2oc(=O)oc2C)NC(=O)[C@H](CCCCN)NC(=O)[C@H](CC(=O)O)NC(=O)[C@@H](CCN)NC(=O)[C@@H](NC(=O)C[C@H](O)CCCCCCCCCCCCC)COC(=O)[C@H]([C@H](O)CCl)NC(=O)[C@H]([C@H](O)C(=O)O)NC1=O |  | 9 mg/kg |  |  | Partial positive |  |  |  |
| C/C=C1\NC(=O)[C@H]([C@H](C)O)NC(=O)[C@H](CCNC(=O)OCc2oc(=O)oc2C)NC(=O)[C@H](CCCCNC(=O)OCc2oc(=O)oc2C)NC(=O)[C@H](CC(=O)O)NC(=O)[C@@H](CCNC(=O)OCc2oc(=O)oc2C)NC(=O)[C@@H](NC(=O)C[C@H](O)CCCCCCCCCCCCC)COC(=O)[C@H]([C@H](O)CCl)NC(=O)[C@H]([C@H](O)C(=O)O)NC1=O | > 20 mg/L | 12.4 mg/kg | 5 mg/L (≈ 2.93 µM) | > 20 mg/L |  | 10.8 mg/kg | Negative |  |
